For series [1], the target named is T1, Sodium/glucose cotransporter 2 (Homo sapiens, UniProt P31639).
T1 sequence (P31639 whole entry): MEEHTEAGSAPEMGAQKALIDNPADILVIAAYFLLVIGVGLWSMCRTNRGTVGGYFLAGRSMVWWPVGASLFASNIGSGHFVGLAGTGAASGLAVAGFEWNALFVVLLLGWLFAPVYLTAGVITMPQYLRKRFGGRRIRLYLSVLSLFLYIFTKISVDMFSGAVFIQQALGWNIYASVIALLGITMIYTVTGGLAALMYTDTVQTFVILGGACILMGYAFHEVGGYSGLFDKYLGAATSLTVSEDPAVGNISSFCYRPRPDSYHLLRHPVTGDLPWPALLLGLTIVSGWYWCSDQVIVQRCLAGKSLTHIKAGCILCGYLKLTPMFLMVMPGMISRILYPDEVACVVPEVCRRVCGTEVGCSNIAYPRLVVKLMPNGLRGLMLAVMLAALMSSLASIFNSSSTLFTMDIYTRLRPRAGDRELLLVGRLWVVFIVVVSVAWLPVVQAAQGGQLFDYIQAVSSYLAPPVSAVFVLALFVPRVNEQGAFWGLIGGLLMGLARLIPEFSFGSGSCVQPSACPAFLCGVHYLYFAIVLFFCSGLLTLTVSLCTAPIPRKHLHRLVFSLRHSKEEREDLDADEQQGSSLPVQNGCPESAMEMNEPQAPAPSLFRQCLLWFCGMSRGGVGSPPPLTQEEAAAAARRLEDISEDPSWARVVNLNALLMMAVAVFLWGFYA
Kind of series: In vitro inhibition of Na-dependent [14C]AMG uptake in CHO-K1 cells expressing human sodium glucose co-transporter 2. Type of series: functional, cell-based. The essentials: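 CHO-K1 cells overexpressing human SGLT2 pre-treated with compound for 15 min with or without NaCl, then labelled with 14C-alpha-methylglucopyranoside (AMG, nonmetabolizable glucose analogue); sodium-dependent uptake of label measured.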

The nature of series [2]: Metabolic half-life as a measure of human liver microsomal stability was determined at 5 uM. As to conditions: liver microsomes. Type of series: ADME. In general terms: Microsomes from liver hold many membrane-bound enzymes, among them those of drug oxidation.
Series [3] in a line: (§1) In vivo ability to induce urinary glucose excretion in male Zucker Diabetic Fatty (ZDF) rats at 3 mg/kg i.v. dose. More on the design: dose 3 mg/kg, route intravenous. It counts as ADME, organism-based, Urine. The following applies: rat, iv. The essentials: (§2)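 Male ZDF rats, 7–8 weeks, fasted 12 h; compound or vehicle (10% Solutol) given i.v. at 2 mL/kg. Oral glucose challenge (4 mL/kg of 50% solution) 1 h later, rats then placed in metabolism cages with free water access; urine collected for 4 h, glucose quantified with Trinder reagent.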

The test system of another series is Rattus norvegicus. Described as §1. It counts as functional, Urine. As to conditions: route intravenous. The essentials: as §2

The Ki is the dissociation constant of the complex between target and ligand, obtained from inhibition or displacement. A higher Ki goes with a looser hold on the target. As a reminder, the half-life is how long it takes for the measured level to halve. A high value points to slow decline.

For the molecule `O=C(CCc1ccc2ccccc2c1)c1c(Cl)cccc1O[C@@H]1O[C@H](CO)[C@@H](O)[C@H](O)[C@H]1O`, the inhibition constant Ki in series [1] was above 1700 nM.

In turn, `CCOc1ccc(CCC(=O)c2c(N)cc(C)cc2O[C@@H]2O[C@H](CO)[C@@H](O)[C@H](O)[C@H]2O)cc1` registered a Ki in series [1] of 1280 nM. That is a single-digit micromolar value.

As for `CC(C)c1cc(O)c(C(=O)CCc2ccc3ccccc3c2)c(O[C@@H]2O[C@H](CO)[C@@H](O)[C@H](O)[C@H]2O)c1`, affinity in series [1] was put at a Ki of 150 nM.

In series [1], `Cc1cc(N)c(C(=O)CCc2ccc3c(c2)OCCO3)c(O[C@@H]2O[C@H](CO)[C@@H](O)[C@H](O)[C@H]2O)c1` returned a Ki of 290 nM.

As to `Cc1cc(O)c(C(=O)CCc2ccc3ccccc3c2)c(O[C@@H]2O[C@H](CO)[C@@H](O)[C@H](O)[C@H]2O)c1`, the Ki in series [1] was determined as 10 nM. This Ki is about 29-fold lower than that of the molecule before.

The molecule `CC(C)c1cc(O)c(C(=O)CCc2ccc3c(c2)OCCO3)c(O[C@@H]2O[C@H](CO)[C@@H](O)[C@H](O)[C@H]2O)c1` displayed an inhibition constant Ki in series [1] of 20 nM.

For the molecule `Cc1cc(O)c(C(=O)CCC2CCCCC2)c(O[C@@H]2O[C@H](CO)[C@@H](O)[C@H](O)[C@H]2O)c1`, the inhibition constant (Ki) in series [1] stood at 40 nM.

The molecule `O=C(CCc1ccc2c(c1)OCCO2)c1c(Cl)cccc1O[C@@H]1O[C@H](CO)[C@@H](O)[C@H](O)[C@H]1O` displayed a Ki in series [1] above 1700 nM.

In the case of `Cc1cc(O)c(C(=O)CCc2ccc3occc3c2)c(O[C@@H]2O[C@H](CO)[C@@H](O)[C@H](O)[C@H]2O)c1`, the Ki in series [1] stood at 4 nM. The molecule further had a half-life at 5 µM in series [2] of 24 min. In series [3], this molecule yielded an Excreted glucose of 1189 mg.

Turning to `O=C(CCc1ccc2c(c1)OCCO2)c1c(O)cc(Cl)cc1O[C@@H]1O[C@H](CO)[C@@H](O)[C@H](O)[C@H]1O`, the inhibitory constant (Ki) in series [1] was 20 nM.

Molecule `CCOc1ccc(CCC(=O)c2c(O)cc(C)cc2O[C@@H]2O[C@H](CO)[C@@H](O)[C@H](O)[C@H]2O)cc1` returned an inhibitory constant (Ki) in series [1] of 10 nM. This molecule returned a half-life at 5 µM in series [2] above 45 min.

In turn, `CCOc1ccc(CCC(=O)c2c(O)cc(CC)cc2O[C@@H]2O[C@H](CO)[C@@H](O)[C@H](O)[C@H]2O)cc1` registered a Ki in series [1] of 30 nM. This molecule also returned a half-life at 5 µM in series [2] above 45 min.

With `CCOc1ccc(CCC(=O)c2c(O)cc(Cl)cc2O[C@@H]2O[C@H](CO)[C@@H](O)[C@H](O)[C@H]2O)cc1`, affinity in series [1] was put at a Ki of 80 nM.

On to `Cc1cc(O)c(C(=O)CCc2ccc3c(c2)OCCO3)c(O[C@@H]2O[C@H](CO)[C@@H](O)[C@H](O)[C@H]2O)c1`, for which the Excreted glucose in the series with Rattus norvegicus stood at 608 mg. In series [1], this molecule returned an inhibition constant (Ki) of 9 nM. This molecule also registered a half-life at 5 µM in series [2] above 45 min.

On to `Cc1cc(O)c(C(=O)CCc2ccsc2)c(O[C@@H]2O[C@H](CO)[C@@H](O)[C@H](O)[C@H]2O)c1`, for which the affinity in series [1], expressed as Ki, was 70 nM.

In series [1], `Cc1cc(N)c(C(=O)CCc2ccc3ccccc3c2)c(O[C@@H]2O[C@H](CO)[C@@H](O)[C@H](O)[C@H]2O)c1` displayed an inhibition constant Ki of 520 nM.

`CCc1cc(O)c(C(=O)CCc2ccc3ccccc3c2)c(O[C@@H]2O[C@H](CO)[C@@H](O)[C@H](O)[C@H]2O)c1`: the Ki in series [1] worked out at 10 nM.

As to `CCc1cc(O)c(C(=O)CCc2ccc3c(c2)OCCO3)c(O[C@@H]2O[C@H](CO)[C@@H](O)[C@H](O)[C@H]2O)c1`, in series [1], the inhibition constant Ki turned out to be 10 nM.

In the case of `Cc1cc(O)c(C(=O)CCc2ccoc2)c(O[C@@H]2O[C@H](CO)[C@@H](O)[C@H](O)[C@H]2O)c1`, the Ki in series [1] worked out at 230 nM.

`CCOc1ccc(CCC(=O)c2c(O)cc(C(C)C)cc2O[C@@H]2O[C@H](CO)[C@@H](O)[C@H](O)[C@H]2O)cc1`: affinity in series [1] was put at a Ki of 110 nM.

In the case of `O=C(CCc1ccc2ccccc2c1)c1c(O)cc(F)cc1O[C@@H]1O[C@H](CO)[C@@H](O)[C@H](O)[C@H]1O`, the affinity in series [1] corresponds to a Ki of 70 nM.

Turning to `CCOc1ccc(CCC(=O)c2c(Cl)cccc2O[C@@H]2O[C@H](CO)[C@@H](O)[C@H](O)[C@H]2O)cc1`, the Ki in series [1] was above 1700 nM.

For `O=C(CCc1ccc2ccccc2c1)c1c(O)cc(Cl)cc1O[C@@H]1O[C@H](CO)[C@@H](O)[C@H](O)[C@H]1O`, in series [1], the Ki was determined as 30 nM. In other words, the double-digit nanomolar range.

For the origin of these results see ChEMBL document CHEMBL1137899, “Glycosylated dihydrochalcones as potent and selective sodium glucose co-transporter 2 (SGLT2) inhibitors” (Bioorg Med Chem Lett, 2004).
